Reference: ChEMBL document CHEMBL4004819, “Discovery of a Phosphoinositide 3-Kinase (PI3K) β/δ Inhibitor for the Treatment of Phosphatase and Tensin Homolog (PTEN) Deficient Tumors: Building PI3Kβ Potency in a PI3Kδ-Selective Template by Targeting Nonconserved Asp856” (J Med Chem, 2017)

Assays:
[1] = target: PI3-kinase p110-alpha/p85-alpha (Homo sapiens, UniProt P42336); assay: Inhibition of human full length PI3K p110alpha/p85 alpha using PIP2/ATP as substrate after 30 mins by TR-FRET assay
[2] = target: PI3-kinase p110-delta/p85-alpha (Homo sapiens, UniProt O00329); assay: Inhibition of human full length PI3K p110delta/p85 alpha using PIP2/ATP as substrate after 30 mins by TR-FRET assay
[3] = target: Phosphatidylinositol 4,5-bisphosphate 3-kinase catalytic subunit gamma isoform (Homo sapiens, UniProt P48736); assay: Inhibition of human full length PI3Kgamma using PIP2/ATP as substrate after 30 mins by TR-FRET assay
[4] = Drug metabolism in human hepatocytes assessed as formation of oxidative metabolite of pyrimidine moiety; type: ADME, cell-based, Hepatocyte
[5] = Permeability from apical to basolateral side in human Caco2 cells; type: ADME, cell-based; details: Caco-2, read-out: permeability
[6] = Permeability from basolateral to apical side in human Caco2 cells; type: ADME, cell-based; details: Caco-2, read-out: permeability
[7] = Clearance in Sprague-Dawley rat at 1 mg/kg, iv administered via infusion over 30 mins measured over 24 hrs by LC/MS/MS analysis; type: ADME, organism-based; details: in vivo
[8] = Volume of distribution at steady state in Sprague-Dawley rat plasma at 1 mg/kg, iv administered via infusion over 30 mins measured over 24 hrs by LC/MS/MS analysis; type: ADME, organism-based; details: read-out: Vdss
Procedure, shortened: (§1)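 Single intravenous dose of 1 mg/kg. Half-life, mean residence time and steady-state volume of distribution were taken from the iv arm. Values are mean ± SD, n=3 animals per route.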

[9] = Oral bioavailability in Sprague-Dawley rat plasma at 5 mg/kg administered via gavage by LC/MS/MS analysis; type: ADME, organism-based
Procedure, shortened: (§2)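 Oral dose of 5 mg/kg, formulated in 5% ethanol, 50% PEG 300 and 45% water. Bioavailability was referenced to the separate 1 mg/kg intravenous arm. Values are mean ± SD, n=3 animals per route.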

Mus musculus [10] = assay: In vivo inhibition of PI3Kbeta in CB17 SCID mouse xenografted with human PTEN-deficient androgen responsive LNCAP cells assessed as inhibition of AKT1 phosphorylation at Serine 473 at […] administered by oral gavage and measured after 8 hrs; type: functional
LNCaP [11] = assay: Antitumor activity against human PTEN-deficient androgen responsive LNCAP cells xenografted in CB17 SCID mouse assessed as tumor growth inhibition at 3 mg/kg administered by oral gavage twice daily for 14 days; type: functional; details: 336 h, read-out: TGI
Procedure, shortened: (§3)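 Mice bearing LNCaP tumours were dosed at 15, 7.5 and 3 mg/kg twice a day. Tumour volume (mm3) was measured twice a week throughout. Growth inhibition was calculated after the final dose for each dose group.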

[12] = Inhibition of human CYP450; type: ADME
Procedure, shortened: (§4)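 Measured in binding assays against major human CYP450 enzymes and hERG.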

[13] = target: Voltage-gated inwardly rectifying potassium channel KCNH2 (Homo sapiens, UniProt Q12809); assay: Inhibition of human ERG; procedure, shortened: as §4
[14] = Inhibition of PI3Kbeta mutant in PTEN-deficient human A498 cells assessed decrease in AKT1 phosphorylation at Ser473 after 2 hrs; details: A498, 2 h
PC-3 = assay: Growth inhibition of PTEN-deficient human PC3 cells after 72 hrs by Celltiter-Glo reagent based assay; type: functional; details: PC-3, 72 h
LNCaP [15] = assay: Growth inhibition of PTEN-deficient human LNCAP cells after 72 hrs by Celltiter-Glo reagent based assay; type: functional
MDA-MB-415 = assay: Growth inhibition of PTEN-deficient human MDA-MB-415 cells after 72 hrs by Celltiter-Glo reagent based assay; type: functional; details: MDA-MB-415, 72 h
ZR-75-1 = assay: Growth inhibition of PTEN-deficient human ZR-75-1 cells after 72 hrs by Celltiter-Glo reagent based assay; type: functional; details: ZR-75-1, 72 h
A498 = assay: Growth inhibition of human A498 cells harboring PI3Kbeta mutant after 72 hrs by Celltiter-Glo reagent based assay; type: functional; details: A498, 72 h
[16] = Unbound fraction in Sprague-Dawley rat plasma; type: ADME, cell-free
[17] = Clearance in Sprague-Dawley rat plasma at 1 mg/kg, iv administered via infusion over 30 mins measured over 24 hrs by LC/MS/MS analysis; type: ADME, organism-based; procedure, shortened: as §1
[18] = Apparent terminal half life in Sprague-Dawley rat plasma at 1 mg/kg, iv administered via infusion over 30 mins measured over 24 hrs by LC/MS/MS analysis; type: ADME, organism-based; details: read-out: betat1/2(app) (converted); procedure, shortened: as §1
[19] = Mean residence time in Sprague-Dawley rat plasma at 1 mg/kg, iv administered via infusion over 30 mins measured over 24 hrs by LC/MS/MS analysis; type: ADME, organism-based; procedure, shortened: as §1
[20] = Unbound fraction in Beagle dog plasma; type: ADME, cell-free, Canis lupus familiaris
[21] = Clearance in Beagle dog plasma at 1 mg/kg, iv administered via infusion over 30 mins measured over 24 hrs by LC/MS/MS analysis; type: ADME, organism-based, Canis lupus familiaris; procedure, shortened: as §1
[22] = Volume of distribution at steady state in Beagle dog plasma at 1 mg/kg, iv administered via infusion over 30 mins measured over 24 hrs by LC/MS/MS analysis; type: ADME, organism-based, Canis lupus familiaris; details: read-out: Vdss; procedure, shortened: as §1
[23] = Apparent terminal half life in Beagle dog plasma at 1 mg/kg, iv administered via infusion over 30 mins measured over 24 hrs by LC/MS/MS analysis; type: ADME, organism-based, Canis lupus familiaris; details: read-out: betat1/2(app) (converted); procedure, shortened: as §1
[24] = Mean residence time in Beagle dog plasma at 1 mg/kg, iv administered via infusion over 30 mins measured over 24 hrs by LC/MS/MS analysis; type: ADME, organism-based, Canis lupus familiaris; procedure, shortened: as §1
[25] = Oral bioavailability in Beagle dog plasma at 5 mg/kg administered via gavage by LC/MS/MS analysis; type: ADME, organism-based, Canis lupus familiaris; procedure, shortened: as §2
[26] = Unbound fraction in cynomolgus monkey plasma; type: ADME, cell-free, Macaca fascicularis
[27] = Clearance in cynomolgus monkey plasma at 1 mg/kg, iv administered via infusion over 30 mins measured over 24 hrs by LC/MS/MS analysis; type: ADME, organism-based, Macaca fascicularis; procedure, shortened: as §1
[28] = Volume of distribution at steady state in cynomolgus monkey at 1 mg/kg, iv administered via infusion over 30 mins measured over 24 hrs by LC/MS/MS analysis; type: ADME, organism-based, Macaca fascicularis; details: in vivo, read-out: Vdss; procedure, shortened: as §1
[29] = Apparent terminal half life in cynomolgus monkey plasma at 1 mg/kg, iv administered via infusion over 30 mins measured over 24 hrs by LC/MS/MS analysis; type: ADME, organism-based, Macaca fascicularis; details: read-out: betat1/2(app) (converted); procedure, shortened: as §1
[30] = Mean residence time in cynomolgus monkey plasma at 1 mg/kg, iv administered via infusion over 30 mins measured over 24 hrs by LC/MS/MS analysis; type: ADME, organism-based, Macaca fascicularis; procedure, shortened: as §1
[31] = Oral bioavailability in cynomolgus monkey plasma at 5 mg/kg administered via gavage by LC/MS/MS analysis; type: ADME, organism-based, Macaca fascicularis; procedure, shortened: as §2
[32] = Unbound fraction in rhesus monkey plasma; type: ADME, cell-free, Macaca mulatta
[33] = Clearance in rhesus monkey plasma at 1 mg/kg, iv administered via infusion over 30 mins measured over 24 hrs by LC/MS/MS analysis; type: ADME, organism-based, Macaca mulatta; procedure, shortened: as §1
[34] = Volume of distribution at steady state in rhesus monkey at 1 mg/kg, iv administered via infusion over 30 mins measured over 24 hrs by LC/MS/MS analysis; type: ADME, organism-based, Macaca mulatta; details: in vivo, read-out: Vdss; procedure, shortened: as §1
[35] = Apparent terminal half life in rhesus monkey plasma at 1 mg/kg, iv administered via infusion over 30 mins measured over 24 hrs by LC/MS/MS analysis; type: ADME, organism-based, Macaca mulatta; details: read-out: betat1/2(app) (converted); procedure, shortened: as §1
[36] = Mean residence time in rhesus monkey plasma at 1 mg/kg, iv administered via infusion over 30 mins measured over 24 hrs by LC/MS/MS analysis; type: ADME, organism-based, Macaca mulatta; procedure, shortened: as §1
LNCaP [37] = assay: Antitumor activity against human PTEN-deficient androgen responsive LNCAP cells xenografted in CB17 SCID mouse assessed as tumor growth inhibition at 15 mg/kg administered by oral gavage twice daily for 14 days; type: functional; details: 336 h, read-out: TGI; procedure, shortened: as §3
LNCaP [38] = assay: Antitumor activity against human PTEN-deficient androgen responsive LNCAP cells xenografted in CB17 SCID mouse assessed as tumor growth inhibition at […] administered by oral gavage twice daily for 14 days; type: functional; details: 336 h, read-out: TGI
LNCaP [39] = assay: Antitumor activity against human PTEN-deficient androgen responsive LNCAP cells xenografted in CB17 SCID mouse administered by oral gavage twice daily for 14 days; type: functional; details: 336 h, read-out: MED; procedure, shortened: as §3
Mus musculus [40] = assay: In vivo inhibition of PI3Kbeta in CB17 SCID mouse xenografted with human PTEN-deficient androgen responsive LNCAP cells assessed as inhibition of AKT1 phosphorylation at Serine 473 at 15 mg/kg administered by oral gavage and measured after 2 hrs; type: functional

Sequence of Phosphatidylinositol 4,5-bisphosphate 3-kinase catalytic subunit gamma isoform (P48736 whole entry, canonical isoform): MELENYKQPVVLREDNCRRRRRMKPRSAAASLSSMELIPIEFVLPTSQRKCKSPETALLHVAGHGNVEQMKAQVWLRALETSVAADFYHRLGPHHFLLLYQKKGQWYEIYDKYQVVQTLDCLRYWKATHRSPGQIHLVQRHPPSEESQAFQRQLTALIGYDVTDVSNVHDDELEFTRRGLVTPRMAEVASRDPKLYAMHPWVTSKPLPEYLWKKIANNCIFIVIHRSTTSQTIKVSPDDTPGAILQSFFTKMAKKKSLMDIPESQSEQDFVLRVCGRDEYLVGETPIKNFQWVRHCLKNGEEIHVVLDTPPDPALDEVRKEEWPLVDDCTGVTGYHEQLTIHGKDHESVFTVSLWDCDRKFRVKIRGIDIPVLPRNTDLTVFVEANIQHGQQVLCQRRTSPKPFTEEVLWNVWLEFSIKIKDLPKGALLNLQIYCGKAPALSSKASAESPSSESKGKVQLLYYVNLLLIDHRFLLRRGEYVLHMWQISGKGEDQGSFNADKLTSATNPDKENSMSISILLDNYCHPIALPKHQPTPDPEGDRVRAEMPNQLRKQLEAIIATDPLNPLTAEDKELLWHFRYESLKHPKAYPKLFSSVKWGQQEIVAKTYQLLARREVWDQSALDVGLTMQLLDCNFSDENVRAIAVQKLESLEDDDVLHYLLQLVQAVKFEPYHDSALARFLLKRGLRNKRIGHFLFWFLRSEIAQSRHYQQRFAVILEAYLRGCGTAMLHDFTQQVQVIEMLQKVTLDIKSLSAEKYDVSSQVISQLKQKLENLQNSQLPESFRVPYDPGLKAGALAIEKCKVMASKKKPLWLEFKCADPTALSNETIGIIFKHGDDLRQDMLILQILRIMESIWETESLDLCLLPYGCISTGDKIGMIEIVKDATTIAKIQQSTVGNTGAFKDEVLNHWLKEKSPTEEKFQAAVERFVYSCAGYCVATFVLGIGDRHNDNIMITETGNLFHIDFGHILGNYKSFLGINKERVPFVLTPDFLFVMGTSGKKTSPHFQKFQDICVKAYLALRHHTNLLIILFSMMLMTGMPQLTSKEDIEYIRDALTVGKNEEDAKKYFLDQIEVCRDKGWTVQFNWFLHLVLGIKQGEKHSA
Sequence of PI3-kinase p110-alpha/p85-alpha (P27986 whole entry): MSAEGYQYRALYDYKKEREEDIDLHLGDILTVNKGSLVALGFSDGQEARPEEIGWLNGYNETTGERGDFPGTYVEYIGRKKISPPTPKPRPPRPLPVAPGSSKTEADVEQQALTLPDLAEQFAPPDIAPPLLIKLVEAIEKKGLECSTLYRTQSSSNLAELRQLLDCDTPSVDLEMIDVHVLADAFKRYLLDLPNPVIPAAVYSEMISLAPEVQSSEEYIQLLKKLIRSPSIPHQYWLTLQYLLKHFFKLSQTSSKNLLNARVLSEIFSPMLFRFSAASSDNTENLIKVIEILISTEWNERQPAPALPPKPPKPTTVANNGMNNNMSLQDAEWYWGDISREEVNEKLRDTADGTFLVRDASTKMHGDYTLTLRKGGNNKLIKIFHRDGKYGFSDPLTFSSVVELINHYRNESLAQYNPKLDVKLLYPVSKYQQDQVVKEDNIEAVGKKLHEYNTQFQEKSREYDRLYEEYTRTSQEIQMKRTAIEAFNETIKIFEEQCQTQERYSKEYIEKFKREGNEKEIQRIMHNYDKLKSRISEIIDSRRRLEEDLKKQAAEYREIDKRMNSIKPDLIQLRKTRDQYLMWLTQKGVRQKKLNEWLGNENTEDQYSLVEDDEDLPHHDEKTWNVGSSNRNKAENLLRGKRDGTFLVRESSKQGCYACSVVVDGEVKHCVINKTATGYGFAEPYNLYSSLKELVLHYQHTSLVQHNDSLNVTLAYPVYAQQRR
Sequence of PI3-kinase p110-alpha/p85-alpha (P42336 whole entry): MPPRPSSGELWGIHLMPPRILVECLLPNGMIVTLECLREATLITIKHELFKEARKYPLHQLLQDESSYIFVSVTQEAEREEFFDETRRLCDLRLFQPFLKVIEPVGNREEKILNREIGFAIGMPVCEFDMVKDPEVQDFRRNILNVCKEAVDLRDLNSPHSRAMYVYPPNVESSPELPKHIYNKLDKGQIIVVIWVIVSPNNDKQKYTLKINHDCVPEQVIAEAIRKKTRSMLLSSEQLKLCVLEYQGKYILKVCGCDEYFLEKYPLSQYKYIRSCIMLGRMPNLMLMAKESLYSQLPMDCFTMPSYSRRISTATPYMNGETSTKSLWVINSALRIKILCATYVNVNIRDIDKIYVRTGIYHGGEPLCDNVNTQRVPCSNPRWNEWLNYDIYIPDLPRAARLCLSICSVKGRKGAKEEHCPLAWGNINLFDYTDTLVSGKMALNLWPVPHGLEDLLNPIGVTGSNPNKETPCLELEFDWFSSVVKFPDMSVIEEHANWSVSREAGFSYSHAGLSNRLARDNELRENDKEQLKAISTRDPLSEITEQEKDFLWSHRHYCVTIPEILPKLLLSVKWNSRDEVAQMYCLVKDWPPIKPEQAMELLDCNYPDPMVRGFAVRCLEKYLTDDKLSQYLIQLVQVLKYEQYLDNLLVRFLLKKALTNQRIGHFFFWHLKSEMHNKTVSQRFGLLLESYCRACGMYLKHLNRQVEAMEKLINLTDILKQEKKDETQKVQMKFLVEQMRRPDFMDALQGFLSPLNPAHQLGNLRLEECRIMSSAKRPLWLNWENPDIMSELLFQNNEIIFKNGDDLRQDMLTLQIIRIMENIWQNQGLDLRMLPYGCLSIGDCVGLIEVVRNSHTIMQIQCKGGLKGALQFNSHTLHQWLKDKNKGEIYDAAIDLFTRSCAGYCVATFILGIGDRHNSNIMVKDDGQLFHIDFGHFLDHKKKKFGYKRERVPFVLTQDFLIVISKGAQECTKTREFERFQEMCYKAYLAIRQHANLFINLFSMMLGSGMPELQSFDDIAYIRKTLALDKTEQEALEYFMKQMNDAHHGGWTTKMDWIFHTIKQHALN
Sequence of PI3-kinase p110-delta/p85-alpha (P27986 whole entry, canonical isoform): as the sequence (P27986 whole entry) above
Sequence of PI3-kinase p110-delta/p85-alpha (O00329 whole entry, canonical isoform): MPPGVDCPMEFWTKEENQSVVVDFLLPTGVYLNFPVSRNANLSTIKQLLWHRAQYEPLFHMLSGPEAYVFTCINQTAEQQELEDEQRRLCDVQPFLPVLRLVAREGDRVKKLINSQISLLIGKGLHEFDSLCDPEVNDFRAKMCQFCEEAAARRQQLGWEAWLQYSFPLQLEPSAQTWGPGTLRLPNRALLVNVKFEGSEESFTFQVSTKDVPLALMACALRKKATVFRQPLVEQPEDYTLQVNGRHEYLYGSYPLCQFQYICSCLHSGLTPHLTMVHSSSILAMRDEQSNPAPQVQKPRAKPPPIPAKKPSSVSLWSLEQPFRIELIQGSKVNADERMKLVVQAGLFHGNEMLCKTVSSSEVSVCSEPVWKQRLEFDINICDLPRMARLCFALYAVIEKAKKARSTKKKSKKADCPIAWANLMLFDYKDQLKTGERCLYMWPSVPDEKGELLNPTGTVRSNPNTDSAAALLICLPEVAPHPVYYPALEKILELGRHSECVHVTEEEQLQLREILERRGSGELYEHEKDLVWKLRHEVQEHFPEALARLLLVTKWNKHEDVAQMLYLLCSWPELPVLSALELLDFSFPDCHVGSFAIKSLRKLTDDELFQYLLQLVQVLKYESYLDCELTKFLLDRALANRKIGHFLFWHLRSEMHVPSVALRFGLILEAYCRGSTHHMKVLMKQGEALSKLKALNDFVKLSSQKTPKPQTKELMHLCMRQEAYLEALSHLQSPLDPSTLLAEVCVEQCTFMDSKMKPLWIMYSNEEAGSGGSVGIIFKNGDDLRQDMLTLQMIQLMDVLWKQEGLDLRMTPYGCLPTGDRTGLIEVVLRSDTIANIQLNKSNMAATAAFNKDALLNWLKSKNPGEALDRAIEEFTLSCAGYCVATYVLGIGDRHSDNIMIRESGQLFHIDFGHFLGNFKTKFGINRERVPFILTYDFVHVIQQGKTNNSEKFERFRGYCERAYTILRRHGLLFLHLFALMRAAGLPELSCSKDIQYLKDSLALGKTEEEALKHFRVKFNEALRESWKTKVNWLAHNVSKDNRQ

C[C@H](Nc1ncnc(N)c1C#N)c1nc2cccc(Cl)c2c(=O)n1-c1ccccc1
IC50 [1]: 2030 nM | IC50 [2]: 0.34 nM | IC50 [3]: 154 nM

C[C@H](Nc1nc(N)nc(N)c1Cl)c1nc2cccc(Cl)c2c(=O)n1-c1ccon1
IC50 [3]: 499 nM

CC[C@H](Nc1ncnc2[nH]cnc12)c1nc2cccc(F)c2c(=O)n1-c1ccc(O)cc1
IC50 [1]: 1600 nM | IC50 [2]: 14 nM | IC50 [3]: 4300 nM

C[C@H](Nc1nc(N)nc(N)c1C#N)c1nc2cccc(Cl)c2c(=O)n1-c1cc[nH]n1
IC50 [3]: 54 nM | Drug metabolism [4]: Metabolite_Notdetected

C[C@H](Nc1nc(N)nc(N)c1Cl)c1nc2cccc(Cl)c2c(=O)n1-c1cc[nH]n1
Papp A→B [5]: 1.1 ×10⁻⁶ cm/s | Papp B→A [6]: 19.6 ×10⁻⁶ cm/s | clearance [7]: 23.8 mL/min/kg | Vd [8]: 1.29 L/kg | bioavailability [9]: 26%

N#Cc1c(N)nc(N)nc1N[C@H](c1nc2c(Cl)cc(F)cc2c(=O)n1-c1cc[nH]n1)C1CC1
Papp A→B [5]: 1.5 ×10⁻⁶ cm/s | Papp B→A [6]: 17.3 ×10⁻⁶ cm/s | clearance [7]: 1.17 mL/min/kg | Vd [8]: 0.22 L/kg | bioavailability [9]: 12%

C[C@H](Nc1nc(N)nc(N)c1Cl)c1nc2c(Cl)cc(F)cc2c(=O)n1-c1cc[nH]n1
inhibition in vivo at […] (Mus musculus [10]): 64% | inhibition in vivo at 3 mg/kg (LNCaP [11]): 42% | IC50 [12]: > 25000 nM | IC50 [13]: > 25000 nM | EC50 [14]: 5.6 nM | GI50 (PC-3): 120 nM | GI50 (LNCaP [15]): 38 nM | GI50 (MDA-MB-415): 12 nM | GI50 (ZR-75-1): 2 nM | GI50 (A498): 80 nM | Papp A→B [5]: 5.7 ×10⁻⁶ cm/s | Papp B→A [6]: 21.7 ×10⁻⁶ cm/s | clearance [7]: 4.33 mL/min/kg | fraction unbound [16]: 0.0085 | clearance [17]: 4.33 mL/min/kg | Vd [8]: 0.52 L/kg | half-life [18]: 2.69 h | MRT [19]: 1.97 h | bioavailability [9]: 66 to 66.4% | fraction unbound [20]: 0.0196 | clearance [21]: 4.17 mL/min/kg | Vd [22]: 1.14 L/kg | half-life [23]: 3.91 h | MRT [24]: 4.7 h | bioavailability [25]: 90.4% | fraction unbound [26]: 0.0305 | clearance [27]: 4 mL/min/kg | Vd [28]: 1.5 L/kg | half-life [29]: 4.96 h | MRT [30]: 6.28 h | bioavailability [31]: 68.6% | fraction unbound [32]: 0.0333 | clearance [33]: 6.83 mL/min/kg | Vd [34]: 1.88 L/kg | half-life [35]: 3.61 h | MRT [36]: 4.54 h | inhibition in vivo at 15 mg/kg (LNCaP [37]): 73% | inhibition in vivo at […] (LNCaP [38]): 65% | minimal effective dose (LNCaP [39]): 7.5 mg/kg | inhibition in vivo at 15 mg/kg (Mus musculus [40]): 64%

N#Cc1c(N)nc(N)nc1N[C@H](c1nc2cccc(Cl)c2c(=O)n1-c1cc[nH]n1)C1CC1
IC50 [3]: 199 nM | Drug metabolism [4]: Metabolite_Notdetected

C[C@H](Nc1ncnc(N)c1C#N)c1nc2cccc(Cl)c2c(=O)n1-c1ccc(O)cc1
IC50 [3]: 187 nM

Nc1nc(N)c(Cl)c(N[C@H](c2nc3cccc(Cl)c3c(=O)n2-c2cc[nH]n2)C2CC2)n1
IC50 [3]: 4150 nM | Papp A→B [5]: 2.2 ×10⁻⁶ cm/s | Papp B→A [6]: 11.8 ×10⁻⁶ cm/s | clearance [7]: 9.67 mL/min/kg | Vd [8]: 0.83 L/kg | bioavailability [9]: 42% | Drug metabolism [4]: Metabolite_Detected

N#Cc1c(N[C@H](c2nc3c(Cl)cc(F)cc3c(=O)n2-c2cc[nH]n2)C2CC2)nc(N)nc1C(F)F
IC50 [1]: 756 nM
